Results: ChEMBL document CHEMBL1275434, “In vitro evaluation of CBR-2092, a novel rifamycin-quinolone hybrid antibiotic: studies of the mode of action in Staphylococcus aureus” (Antimicrob Agents Chemother, 2008)
Converted amounts (≈) assume the structure as drawn. The source made the active and inactive calls. The rule behind the calls is not given here.

Tests used:
Staphylococcus aureus [1] = test: Antimicrobial activity against Staphylococcus aureus CB1880 harboring rpoB R484H mutant gene by broth microdilution method; type: functional
Summary of the method: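 CLSI broth microdilution MIC in MHII broth with 0.002% (vol/vol) polysorbate 80. Isolates came from daily stepwise broth passage at sub-MIC drug (MHII without polysorbate 80, 10^6 CFU/ml inoculum, 20–24 h shaking at 37°C), were purified drug-free, and were sequenced at target loci.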

Staphylococcus aureus [2] = test: Antimicrobial activity against Staphylococcus aureus CB1881 harboring rpoB R484H mutant gene and L520 deficient gyrA gene by agar dilution method; type: functional
Summary of the method: (§1)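 CLSI agar dilution MIC on MHII base medium against stepwise-passage isolates; passage was in MHII broth without polysorbate 80, daily at 37°C.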

Staphylococcus aureus [3] = test: Antimicrobial activity against Staphylococcus aureus CB1882 harboring rpoB R484H mutant gene, L520 deficient gyrA gene and R236 duplicated parC gene; type: functional
Staphylococcus aureus [4] = test: Antimicrobial activity against Staphylococcus aureus CB1883 harboring rpoB R484H mutant gene, L520 deficient gyrA gene, gyrA S84L mutant gene and R236 duplicated par C gene by agar dilution method; type: functional; summary of the method: as §1
Staphylococcus aureus [5] = test: Antimicrobial activity against Staphylococcus aureus CB1884 by agar dilution method; type: functional; summary of the method: as §1
Staphylococcus aureus [6] = test: Antimicrobial activity against Staphylococcus aureus CB1887 harboring rpoB R484H, L520 deficient gyrA, […], R236 duplicated parC and parC H103Y mutant genes selected after ABT-719 exposure for 20 days by broth microdilution method; type: functional; details: CB1887, 480 h
Summary of the method: (§2)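 CLSI broth microdilution MIC in MHII with 0.002% polysorbate 80 against strains from 20–21 days of stepwise passage of rifamycin- and/or quinolone-resistant parents; CBR-2092 passages used MHII with 0.002% polysorbate 80.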

Staphylococcus aureus [7] = test: Antimicrobial activity against Staphylococcus aureus CB1887 harboring rpoB R484H, L520 deficient gyrA, […], R236 duplicated parC and parC H103Y mutant genes selected after ABT-719 exposure for 20 days by agar dilution method; type: functional; details: CB1887, 480 h
Staphylococcus aureus [8] = test: Antimicrobial activity against Staphylococcus aureus CB814 harboring […] and parC S80F mutant genes by agar dilution method; type: functional
Summary of the method: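 CLSI agar dilution MIC with cation-adjusted Mueller-Hinton (MHII) agar as the base medium.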

Staphylococcus aureus [9] = test: Antimicrobial activity against Staphylococcus aureus CB1952 harboring rpoB S486L, gyrA […], gyrA E88Q, gyrA G532S, parC S80F, parC E84L mutant genes selected after CBR-2092 exposure for 21 days by broth microdilution method; type: functional; details: CB1952, 504 h; summary of the method: as §2
Staphylococcus aureus [10] = test: Antimicrobial activity against Staphylococcus aureus CB815 harboring rpoB H481Y, gyrA […] and parC S80F mutant genes by broth microdilution method; type: functional
Summary of the method: (§3)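 CLSI broth microdilution MIC in cation-adjusted Mueller-Hinton (MHII) broth supplemented with 0.002% (vol/vol) polysorbate 80, included to limit compound loss to plastic surfaces.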

Staphylococcus aureus [11] = test: Antimicrobial activity against Staphylococcus aureus CB1953 harboring rpoB H481Y, gyrA S84L, gyrA V598I, parC S80F, parC R570H mutant genes selected after CBR-2092 exposure for 7 days by agar dilution method; type: functional; details: CB1953, 168 h
Summary of the method: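 CLSI agar dilution MIC on MHII base medium against strains from multistep passage (up to 20–21 days) of parents with preexisting rifamycin and/or quinolone resistance.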

[12] = Inhibition of Staphylococcus aureus wild-type RNA polymerase RpoB
Summary of the method: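 Recombinant S. aureus σA RNA polymerase holoenzyme in a single-round transcription assay using the pGL2B-T7A1-G-less template. The 272-nucleotide G-less RNA product was quantified by gel electrophoresis. IC50 is the concentration halving the product formed without test agent.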

[13] = system: DNA gyrase subunit A (Staphylococcus aureus), P20831 [S84L]; test: Activity at Staphylococcus aureus wild-type GyrA S84L mutant
Staphylococcus aureus [14] = test: Antimicrobial activity against Staphylococcus aureus CB190 by broth microdilution method; type: functional
Staphylococcus aureus [15] = test: Antimicrobial activity against Staphylococcus aureus CB811 harboring quinolone-resistant gyrA S84L mutant gene by broth microdilution method; type: functional; summary of the method: as §3
Staphylococcus aureus [16] = test: Inhibition of RNA synthesis in rifamycin-resistant Staphylococcus aureus CB370 harboring rpoB H481Y mutant gene assessed as decrease in [5,6-3H]uridine incorporation at 0.5 ug/ml; type: functional, organism-based
Summary of the method: (§4)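 Macromolecular synthesis time course in S. aureus, measuring incorporation of [methyl-3H]thymidine (DNA), [5,6-3H]uridine (RNA) or [2,3-3H]D-alanine (cell wall). At each time point, incorporation is expressed as percent of the DMSO-treated control culture. Incorporation at time zero is set to 100%.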

Staphylococcus aureus [17] = test: Inhibition of RNA synthesis in quinolone-resistant Staphylococcus aureus CB814 harboring gyrA S84L and parC S80F mutant genes assessed as decrease in [5,6-3H]uridine incorporation at 0.5 ug/ml; type: functional, organism-based; summary of the method: as §4
Staphylococcus aureus [18] = test: Antimicrobial activity against rifampin-sensitive Staphylococcus aureus CB190 by broth microdilution method; type: functional; summary of the method: as §3
Staphylococcus aureus [19] = test: Antimicrobial activity against rifampin-sensitive Staphylococcus aureus CB190 harboring rpoB H481N mutant gene by broth microdilution method; type: functional; summary of the method: as §3
Staphylococcus aureus [20] = test: Antimicrobial activity against rifampin-sensitive Staphylococcus aureus CB190 harboring rpoB N474K mutant gene by broth microdilution method; type: functional; summary of the method: as §3
Staphylococcus aureus [21] = test: Antimicrobial activity against rifampin-sensitive Staphylococcus aureus CB190 harboring rpoB A477V mutant gene by broth microdilution method; type: functional; summary of the method: as §3
Staphylococcus aureus [22] = test: Antimicrobial activity against rifampin-sensitive Staphylococcus aureus CB190 harboring rpoB D471G mutant gene by broth microdilution method; type: functional; summary of the method: as §3
Staphylococcus aureus [23] = test: Antimicrobial activity against Staphylococcus aureus CB1524 harboring rpoB H481Y and gyrA G773V mutant genes selected after 0.25 ug/ml drug exposure by broth microdilution method; type: functional
Summary of the method: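 CLSI broth microdilution in cation-adjusted Mueller-Hinton (MHII) broth supplemented with 0.002% (vol/vol) polysorbate 80 to limit compound loss to plastic. Strains are spontaneous single-step mutants isolated on agar from an rpoB H481Y parent (RN4220 background), purified through drug-free passage with the resistance phenotype re-verified as stable before testing; target loci genotyped by PCR amplification and sequencing.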

Staphylococcus aureus [24] = test: Antimicrobial activity against Staphylococcus aureus CB1430 harboring rpoB H481Y, parE E474K and gyrA S84L mutant genes selected after 0.18 ug/ml drug exposure by broth microdilution method; type: functional
Summary of the method: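 CLSI broth microdilution MIC in cation-adjusted Mueller-Hinton (MHII) broth with 0.002% (vol/vol) polysorbate 80. Single-step mutants were selected on agar […], purified by drug-free passage, their phenotype re-verified, and resistance loci sequenced.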

Staphylococcus aureus [25] = test: Antimicrobial activity against Staphylococcus aureus CB1333 harboring rpoB H481Y, parC S80F and parE L517F mutant genes selected after 0.8 ug/ml drug exposure by broth microdilution method; type: functional
Staphylococcus aureus [26] = test: Antimicrobial activity against Staphylococcus aureus CB1354 harboring rpoB H481Y, parC S80F, parE R455H and gyrA S84L mutant genes selected after 0.53 ug/ml drug exposure by broth microdilution method; type: functional
Staphylococcus aureus [27] = test: Antimicrobial activity against Staphylococcus aureus CB1871 harboring rpoB H481Y mutant gene by broth microdilution method

**Q.** Which results are given for CO[C@H]1/C=C/O[C@@]2(C)Oc3c(C)c(O)c4c(O)c(c(/C=N/N5CCC(N(C)C6([C@@H]7CCN(c8c(F)cn9c(=O)c(C(=O)O)cc(C%10CC%10)c9c8C)C7)CC6)CC5)c(O)c4c3C2=O)NC(=O)/C(C)=C\C=C\[C@H](C)[C@H](O)[C@@H](C)[C@@H](O)[C@@H](C)[C@H](OC(C)=O)[C@@H]1C?
**A.** MIC (Staphylococcus aureus [1]): 0.12 µg/mL (≈ 0.0996 µM); MIC (Staphylococcus aureus [2]): 0.25 µg/mL (≈ 0.207 µM); Time (Staphylococcus aureus [3]): 45 min; MIC (Staphylococcus aureus [4]): 1 µg/mL (≈ 0.83 µM); MIC (Staphylococcus aureus [5]): 4 µg/mL (≈ 3.32 µM); MIC (Staphylococcus aureus [6]): > 250 µg/mL; MIC (Staphylococcus aureus [7]): > 8 µg/mL; MIC (Staphylococcus aureus [8]): 0.06 µg/mL (≈ 0.0498 µM); MIC (Staphylococcus aureus [9]): 31 µg/mL (≈ 25.7 µM); MIC (Staphylococcus aureus [10]): 1 µg/mL (≈ 0.83 µM); MIC (Staphylococcus aureus [11]): 2 µg/mL (≈ 1.66 µM); IC50 [12]: 34 nM; CC50 [13]: > 150000 nM; MIC (Staphylococcus aureus [14]): 0.015 µg/mL (≈ 0.0124 µM); MIC (Staphylococcus aureus [15]): 0.015 µg/mL (≈ 0.0124 µM); Activity (Staphylococcus aureus [16]): Active; Activity (Staphylococcus aureus [17]): Active; MIC (Staphylococcus aureus [18]): 0.015 µg/mL (≈ 0.0124 µM); MIC (Staphylococcus aureus [19]): 0.25 µg/mL (≈ 0.207 µM); MIC (Staphylococcus aureus [20]): 0.25 µg/mL (≈ 0.207 µM); MIC (Staphylococcus aureus [21]): 0.12 µg/mL (≈ 0.0996 µM); MIC (Staphylococcus aureus [22]): 0.25 µg/mL (≈ 0.207 µM); MIC (Staphylococcus aureus [23]): 2 µg/mL (≈ 1.66 µM); MIC (Staphylococcus aureus [24]): 16 µg/mL (≈ 13.3 µM); MIC (Staphylococcus aureus [25]): 16 µg/mL (≈ 13.3 µM); MIC (Staphylococcus aureus [26]): 16 µg/mL (≈ 13.3 µM); MIC (Staphylococcus aureus [27]): 0.12 µg/mL (≈ 0.0996 µM)
